About 200 (0.056%) of roughly 360,000 compounds were called active.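 How the source made its calls: active means mean normalized replicate activation at least 10% and every replicate at or above 10%; inconclusive means only one of the two criteria met; inactive means mean below 10% and not all replicates reach 10%.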 The full list was thinned out, with actives kept by preference.

This assay is described as follows: Xi reactivation inducers in mouse fibroblasts – imaging, XiGFP fibroblasts, GFP high-content imaging, set 2, primary screen (AID 743238).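 Further: 0% = median of on-plate neutral control wells and 100% = ellipticine 6 µM median.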 To be noted: % GFP-positive cells imaging, 3 d, at 7.58 µM, stronger effect = higher value, cells co-treated with 5-aza-dC sensitizer, scaled so ellipticine positive control = 100%. The gist of the method: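 Material: SV40-immortalized XiGFP fibroblast cells, line 68-5-11 | Buffer or medium: DMEM containing 5-aza-dC | Dosing: One concentration, pinned | Times: 3 d treatment, 15 min room-temperature fixation | Controls: Ellipticine 6 µM positive control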
Take `O=C([C@@H]1[C@@H](CO)[C@@H]2Cn3c(ccc(-c4cncnc4)c3=O)[C@@H]2N1C(=O)C1CCC1)N1CCCCC1`: the activation was 0.322% (inactive). `CCc1nc2ccc(C(=O)N3CCN(c4cccc(Cl)c4)CC3)cc2nc1CC`: the activation was 0.143% (inactive). In the case of `CCCNC(=O)NC[C@H]1[C@H](c2ccc(C3=CCCCC3)cc2)[C@H](CO)N1C(C)=O`, the activation is -0.0205% (inactive). Next, `COc1cccc(/C=C/C(=O)OCC(=O)N2CCCc3ccccc32)c1`: 0.22% (inactive); `COC(=O)C[C@H]1CC[C@@H](NC(=O)c2ccccc2)[C@@H](CO)O1`: -0.033% (inactive). Next, `C=C(C)C[C@H]1CCn2cc(nn2)COCCNC1=O`: 0.348% (inactive); `C[C@H]1CN([C@@H](C)CO)C(=O)c2c(c3ccccc3n2C)-c2ccccc2CO[C@H]1CN(C)S(=O)(=O)c1ccc(C#N)cc1`: -1.22% (inactive). With `CCCC#Cc1ccc([C@H]2[C@H]3CN(C(=O)Nc4cc(F)ccc4F)CC(=O)N3[C@H]2CO)cc1` the figure was 0.26% (inactive). `C[C@@H]1CN([C@H](C)CO)C(=O)c2cc(-c3ccccc3F)cnc2O[C@H]1CN(C)C(=O)CN(C)C`: the activation was 3.17% (inactive). Take `O=C(NCc1ccc(F)cc1)[C@@H]1[C@@H](CO)[C@@H]2Cn3c(cccc3=O)[C@@H]2N1C(=O)c1cccnc1`: the activation was 0.173% (inactive). Next, `Cc1noc(C)c1NC(=O)Nc1ccc2c(c1)C(=O)N([C@H](C)CO)C[C@H](C)[C@H](CN(C)S(=O)(=O)c1cccs1)O2`: 0.0715% (inactive); `Cc1noc(C)c1NC(=O)Nc1ccc2c(c1)C(=O)N([C@H](C)CO)C[C@@H](C)[C@H](CN(C)C(=O)Nc1cccc3ccccc13)OCCCC[C@@H](C)O2`: 0.305% (inactive); `C[C@H](CO)N1C[C@H](C)[C@@H](CN(C)S(C)(=O)=O)Oc2ccc(NC(=O)Nc3ccc4c(c3)OCO4)cc2CC1=O`: 0.005% (inactive). With `O=C(Nc1cc(F)ccc1F)N[C@H]1CC[C@H](CCn2cc(C3CCCC3)nn2)O[C@@H]1CO`, the activation was 0.418% (inactive). With `C[C@H]1CCCCO[C@H](CN(C)C(=O)Nc2ccc(F)cc2)[C@@H](C)CN([C@@H](C)CO)C(=O)c2cc(NC(=O)CCC(F)(F)F)ccc2O1` the figure was -0.105% (inactive); with `Cc1ccccc1-c1ccc([C@H]2[C@@H](CO)N3C(=O)CN(C(=O)c4ccncc4)C[C@@H]23)cc1`, -0.015% (inactive); with `OC[C@@H]1[C@@H](c2ccccc2)C2(CN(Cc3cccc(F)c3)C2)N1CC1CCCC1`, -0.0685% (inactive).

For the molecule `C[C@H](CO)N1C[C@H](C)[C@@H](CN(C)Cc2cccnc2)Oc2ncc(/C=C/c3ccccc3)cc2C1=O`, the activation is -0.672% (inactive). For `COCC(=O)Nc1ccc2c(c1)C(=O)N(C)[C@@H]1CC[C@H](CC(=O)NCC3CC3)O[C@H]1CO2`, the activation was 0.286% (inactive). `CC(=O)N(C)C[C@H]1Oc2ncc(C#Cc3ccc(F)cc3)cc2C(=O)N([C@H](C)CO)C[C@@H]1C`: the activation was -1.15% (inactive).

In the case of `COc1ccccc1-c1ccc([C@H]2[C@@H](CO)N(CC3CC3)C23CN(S(C)(=O)=O)C3)cc1`, the activation is 0.04% (inactive). Next, `COc1ccc(S(=O)(=O)N(C)C[C@@H]2Oc3ccc(NC(=O)Cc4ccccc4)cc3CC(=O)N([C@@H](C)CO)C[C@H]2C)cc1`: -0.0685% (inactive); `C[C@@H]1CCCCO[C@@H](CN(C)Cc2ccncc2)[C@@H](C)CN([C@H](C)CO)C(=O)c2cc(NS(=O)(=O)c3cccs3)ccc2O1`: 0.415% (inactive); `C[C@@H]1CCCCO[C@H](CN(C)Cc2ccc3c(c2)OCO3)[C@H](C)CN([C@@H](C)CO)C(=O)c2cc(NS(=O)(=O)c3cccs3)ccc2O1`: -0.019% (inactive). With `C[C@H](CO)N1C[C@H](C)[C@H](CN(C)Cc2ccc(C(=O)Nc3ccccc3N)cc2)Oc2ccc(NC(=O)Nc3ccccc3)cc2CC1=O` the figure was 0.0505% (inactive). Next, `C[C@@H]1CCCCO[C@H](CN(C)S(C)(=O)=O)[C@@H](C)CN([C@@H](C)CO)C(=O)c2cc(NC(=O)CCC(F)(F)F)ccc2O1`: 0.0715% (inactive); `CC=Cc1ccc2n(c1=O)C[C@@H]1[C@@H](CO)[C@H](C(=O)NC3CCCC3)[C@H]2N1C(=O)c1cnccn1` (mixture of isomers): 0.002% (inactive).

Consider `COCCN(C[C@H]1[C@@H](c2ccccc2)[C@H](CO)N1C(=O)C1CCC1)C(C)=O`, for which the activation is 0.023% (inactive). In the case of `C[C@@H](NC(=O)C[C@H]1C[C@@H]2c3cc(NC(=O)Nc4ccccc4F)ccc3O[C@@H]2[C@H](CO)O1)c1ccccc1`, the activation is 0.315% (inactive). As for `C[C@H]1CCCCO[C@@H](CN(C)C(=O)Nc2ccccc2)[C@@H](C)CN([C@@H](C)CO)C(=O)c2cc(NC(=O)CCC(F)(F)F)ccc2O1`, the activation is 0.045% (inactive).

As to `CC(C)NC(=O)N(C)C[C@@H]1Oc2ncc(C#CC3CC3)cc2C(=O)N([C@@H](C)CO)C[C@H]1C`, the activation was -0.634% (inactive). Consider `CCC(=O)N1CC2(CCN(Cc3ccc(Cl)cc3)CC2)c2c(n(C)c3cc(OC)ccc23)[C@@H]1CO`, for which the activation was 0.134% (inactive).

In the case of `CNC[C@@H]1Oc2ccc(NC(=O)C3CCCCC3)cc2C(=O)N([C@@H](C)CO)C[C@H]1C`, the activation is -1.11% (inactive).

As for `O=C(Nc1cccc(C(=O)O)c1)/C(=C\c1ccccc1)NC(=O)c1ccc(Br)o1`, the activation was 97.3% (active). For the molecule `CS(=O)(=O)N1[C@H](C#N)[C@H](c2ccccc2-c2ccc(F)cc2)[C@@H]1CO`, the activation was 0.0935% (inactive). With `COc1ccc2c3c([nH]c2c1)[C@@H](CO)N(Cc1cc(F)ccc1F)CC31CCN(C(=O)C2CCC2)CC1` the figure was 0.358% (inactive); with `C[C@@H](NC(=O)C[C@@H]1C[C@@H]2c3cc(NC(=O)c4cccnc4)ccc3O[C@@H]2[C@H](CO)O1)c1ccccc1`, -0.0445% (inactive); with `CCN1/C(=C\c2ccc3ccccc3[n+]2CC)Sc2cc(C)ccc21`, 415% (active). Turning to `COc1ccc(N2C(=O)C3CCCN3C2c2cccs2)cc1` (stereo not drawn), the activation is -0.124% (inactive).

On to `C/C=C/c1ccc([C@@H]2[C@H](CO)N(CC3CCOCC3)C23CN(S(=O)(=O)CC)C3)cc1`, for which the activation is 0.064% (inactive).

For `COc1cccc(CNC(=O)C[C@@H]2CC[C@H]3[C@@H](COc4ccc(NC(=O)c5cccs5)cc4C(=O)N3C)O2)c1`, the activation was -0.028% (inactive). Next, `CCC(=O)N1CC(=O)N2[C@@H](CO)[C@@H](c3ccc(C#CC4CCCC4)cc3)[C@@H]2C1`: -0.0225% (inactive).

`C[C@H](O)C#Cc1ccc2c(c1)O[C@H](CN(C)Cc1ccccn1)[C@@H](C)CN([C@@H](C)CO)S2(=O)=O`: the activation is -0.095% (inactive). Next, `O=C(C[C@@H]1C[C@H]2c3cc(NC(=O)Nc4ccccc4F)ccc3O[C@H]2[C@@H](CO)O1)NC1CCCCC1`: -0.047% (inactive); `O=C(C[C@@H]1CC[C@H]2[C@@H](COC[C@@H](O)CN2S(=O)(=O)c2cccc(F)c2)O1)NCCCN1CCOCC1`: -0.0535% (inactive). With `COc1ccc(NC(=O)Nc2ccc3c(c2)[C@H]2C[C@H](CC(=O)NC4CCCC4)O[C@@H](CO)[C@H]2O3)cc1` the figure was 4.51% (inactive). Next, `N#CC1(Nc2ccc3c4c(cccc24)CC3)CCCCC1`: 40% (active); `C[C@H](O)C#Cc1cnc2c(c1)C(=O)N([C@@H](C)CO)C[C@H](C)[C@@H](CN(C)C(=O)c1ccccc1)O2`: -0.975% (inactive); `COc1ccc(S(=O)(=O)N(C)C[C@@H]2Oc3ccc(NC(=O)CCN4CCOCC4)cc3CC(=O)N([C@@H](C)CO)C[C@@H]2C)cc1`: -1.18% (inactive).

On to `C[C@@H]1CCCCO[C@H](CN(C)Cc2ccncc2)[C@@H](C)CN([C@H](C)CO)C(=O)c2cc(NS(C)(=O)=O)ccc2O1`, for which the activation is -0.0215% (inactive). With `Cc1ccc(S(=O)(=O)Nc2ccc3c(c2)C(=O)N(C)[C@@H]2CC[C@@H](CC(=O)O)O[C@H]2CO3)cc1` the figure was 0.151% (inactive); with `CCC(=O)NC[C@H]1[C@@H](c2ccc(C3=CCCC3)cc2)[C@@H](CO)N1C(=O)C1CC1`, -0.043% (inactive); with `C[C@@H]1CN([C@@H](C)CO)C(=O)Cc2cc(NC(=O)C3CC3)ccc2O[C@H]1CN(C)C(=O)NC1CCCCC1`, -0.834% (inactive). With `Cc1ccc(S(=O)(=O)N2C[C@H](O)COC[C@@H]3O[C@H](CC(=O)N[C@H]4CCN(Cc5ccccc5)C4)CC[C@H]32)cc1` the figure was 0.108% (inactive); with `C[C@H]1CN([C@@H](C)CO)C(=O)c2cc(C3=CCCC3)cnc2O[C@H]1CN(C)Cc1ccccc1C(=O)O`, -0.072% (inactive); with `CN1CCN(C(=O)C[C@H]2CC[C@H]3[C@@H](COC[C@H](O)CN3CC3CCCC3)O2)CC1`, 0.0235% (inactive). Next, `CCCNC(=O)N1CC(=O)N2[C@H](C1)[C@@H](c1ccc(C#Cc3ccccc3)cc1)[C@@H]2CO`: -0.0025% (inactive); `N#C/C(=C/c1ccc(N2CCCCC2)o1)C(=O)NCCc1c[nH]c2ccccc12`: 119% (active). In the case of `COc1ccccc1C(=O)N/C(=C/c1ccc2c(c1)OCO2)C(=O)Nc1cccc(C(=O)O)c1`, the activation was 0.184% (inactive).

Regarding `C/C=C/c1ccc([C@H]2[C@@H](CO)N3CCCCN(C(=O)c4ccc(F)cc4)C[C@@H]23)cc1`, the activation was 0.11% (inactive). With `CN(C)CC(=O)N[C@@H]1CC[C@H](CC(=O)O)O[C@H]1CO` the figure was -0.0755% (inactive); with `O=C(NC(Cc1ccc(O)cc1)C(=O)O)/C(=C/c1ccccc1)NC(=O)c1ccccc1` (stereo not drawn), 0.249% (inactive).
